In ChEMBL document CHEMBL1153905, “Functionalized 3-benzylidene-indolin-2-ones: inducers of NAD(P)H-quinone oxidoreductase 1 (NQO1) with antiproliferative activity” (Bioorg Med Chem, 2009):

Legend:
[1] = Cytotoxicity against mouse Hepa-1c1c7 cells after 48 hrs by MTT assay; assay type: cell-based; conditions: hepa-1c1c7, 48 h
Method in brief: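 Murine hepatoma cells in α-MEM with 10% heat- and charcoal-treated fetal calf serum, passages 6–17; MTT read-out as for the cancer lines but with 48 h compound exposure. Highest concentration tested 25 µM. IC50 from survival-versus-concentration curve; mean and SD, n = 3.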

[2] = target: NAD(P)H dehydrogenase [quinone] 1 (Mus musculus) (UniProt Q64669); test: Induction of NQO1 activity in mouse Hepa-1c1c7 cells assessed as induction ratio at 5 uM after 48 hrs by MTT assay relative to control; assay type: cell-based
NAD(P)H dehydrogenase [quinone] 1 (Mus musculus), sequence (Q64669 whole entry): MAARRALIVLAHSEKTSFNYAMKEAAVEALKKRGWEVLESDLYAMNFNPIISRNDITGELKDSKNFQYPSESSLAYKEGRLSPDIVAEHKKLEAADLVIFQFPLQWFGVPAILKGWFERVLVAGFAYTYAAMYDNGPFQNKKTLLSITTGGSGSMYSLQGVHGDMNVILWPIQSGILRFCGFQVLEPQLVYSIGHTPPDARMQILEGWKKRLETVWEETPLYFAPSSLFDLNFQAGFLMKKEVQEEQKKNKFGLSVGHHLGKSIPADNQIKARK
Method in brief: (§1)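 Hepa1c1c7 cells, 10,000 per well, 24 h, were then treated 48 h (DMSO ≤0.5%). Digitonin/EDTA lysates were assayed for menadione-dependent MTT-formazan formation using a G6P/G6PDH NADPH-generating mix with FAD at pH 7.4. The reaction ran 5 min, was stopped with dicoumarol, and read at A590. Degree of induction = (A test − blank)/(A control − blank). Ratios were read off the induction–concentration plot at the EROD test concentration.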

[3] = target: T1, CYP1A1 (Mus musculus, UniProt P00184); test: Induction of CYP1A1 activity in mouse Hepa-1c1c7 cells assessed as induction ratio at 5 uM after 48 hrs by EROD assay relative to control; assay type: ADME, cell-based
T1 sequence (P00184 whole entry): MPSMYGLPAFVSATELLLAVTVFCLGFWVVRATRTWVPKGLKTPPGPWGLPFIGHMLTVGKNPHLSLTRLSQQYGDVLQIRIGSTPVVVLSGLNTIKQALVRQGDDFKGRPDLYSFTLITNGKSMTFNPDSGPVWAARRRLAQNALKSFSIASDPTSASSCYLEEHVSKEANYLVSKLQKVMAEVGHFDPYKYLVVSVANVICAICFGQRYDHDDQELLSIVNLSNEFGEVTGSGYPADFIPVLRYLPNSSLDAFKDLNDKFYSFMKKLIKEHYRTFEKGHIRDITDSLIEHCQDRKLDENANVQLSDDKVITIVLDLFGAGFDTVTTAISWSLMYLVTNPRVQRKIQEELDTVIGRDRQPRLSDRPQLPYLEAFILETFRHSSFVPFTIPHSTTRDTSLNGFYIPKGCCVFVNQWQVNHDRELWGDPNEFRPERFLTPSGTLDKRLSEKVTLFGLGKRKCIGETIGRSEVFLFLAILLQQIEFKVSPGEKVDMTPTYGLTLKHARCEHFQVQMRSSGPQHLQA
Method in brief: (§2)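 Hepa1c1c7 cells were seeded at 10,000 per well and grown 24 h. They were then exposed 48 h to compound (final DMSO 0.5% v/v) at about 4 × the NQO1 CD. After a PBS wash, cells got 5 µM 7-ethoxyresorufin plus 2 mM salicylamide in medium, 37 °C, 40 min. Resorufin was read at ex 530/em 590 nm, corrected for compound fluorescence. Ratio = (F treated − blank)/(F DMSO control − blank); mean ± SD, n = 3.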

[4] = target: NAD(P)H dehydrogenase [quinone] 1 (Mus musculus) (UniProt Q64669); test: Induction of NQO1 activity in mouse Hepa-1c1c7 cells assessed as induction ratio at 1 uM after 48 hrs by MTT assay relative to control; assay type: cell-based; method in brief: as §1
[5] = target: T1, CYP1A1; test: Induction of CYP1A1 activity in mouse Hepa-1c1c7 cells assessed as induction ratio at 1 uM after 48 hrs by EROD assay relative to control; assay type: ADME, cell-based
Method in brief: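 About 10,000 Hepa1c1c7 cells/well cultured 24 h, then compound (0.5% DMSO final) for 48 h, at roughly 4 × the concentration doubling NQO1 activity. After PBS wash, cells given 5 µM 7-ethoxyresorufin plus 2 mM salicylamide, 37 °C, 40 min; resorufin fluorescence ex 530/em 590 nm, corrected for compound fluorescence. Ratio = (treated − blank)/(DMSO control − blank); mean ± SD, n = 3.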

[6] = target: T1, CYP1A1; test: Induction of CYP1A1 activity in mouse Hepa-1c1c7 cells assessed as induction ratio at 2.5 uM after 48 hrs by EROD assay relative to control; assay type: ADME, cell-based; method in brief: as §2
[7] = target: NAD(P)H dehydrogenase [quinone] 1 (Mus musculus) (UniProt Q64669); test: Induction of NQO1 activity in mouse Hepa-1c1c7 cells assessed as induction ratio at 2.5 uM after 48 hrs by MTT assay relative to control; assay type: cell-based; method in brief: as §1
[8] = target: T1, CYP1A1; test: Induction of CYP1A1 activity in mouse Hepa-1c1c7 cells assessed as induction ratio at 20 uM after 48 hrs by EROD assay relative to control; assay type: ADME, cell-based; method in brief: as §2
[9] = target: NAD(P)H dehydrogenase [quinone] 1 (Mus musculus) (UniProt Q64669); test: Induction of NQO1 activity in mouse Hepa-1c1c7 cells assessed as induction ratio at 20 uM after 48 hrs by MTT assay relative to control; assay type: cell-based; method in brief: as §1
[10] = target: T1, CYP1A1; test: Induction of CYP1A1 activity in mouse Hepa-1c1c7 cells assessed as induction ratio at 7.5 uM after 48 hrs by EROD assay relative to control; assay type: ADME, cell-based; method in brief: as §2
[11] = target: NAD(P)H dehydrogenase [quinone] 1 (Mus musculus) (UniProt Q64669); test: Induction of NQO1 activity in mouse Hepa-1c1c7 cells assessed as induction ratio at 7.5 uM after 48 hrs by MTT assay relative to control; assay type: cell-based; method in brief: as §1
[12] = system: HCT-116; test: Cell cycle arrest in human HCT116 cells released from G1 block assessed as accumulation at sub G1 phase at 15 uM after 24 hrs by flow cytometry; assay type: functional
[13] = system: HCT-116; test: Cell cycle arrest in human HCT116 cells released from G2 block assessed as accumulation at sub G1 phase at 15 uM after 24 hrs by flow cytometry; assay type: functional
[14] = system: HCT-116; test: Cell cycle arrest in human HCT116 cells released from G1 block assessed as accumulation at G1 phase at 15 uM after 24 hrs by flow cytometry; assay type: functional
[15] = system: HCT-116; test: Cell cycle arrest in human HCT116 cells released from G2 block assessed as accumulation at G1 phase at 15 uM after 24 hrs by flow cytometry; assay type: functional
[16] = system: HCT-116; test: Cell cycle arrest in human HCT116 cells released from G1 block assessed as accumulation at S phase at 15 uM after 24 hrs by flow cytometry; assay type: functional
[17] = system: HCT-116; test: Cell cycle arrest in human HCT116 cells released from G2 block assessed as accumulation at S phase at 15 uM after 24 hrs by flow cytometry; assay type: functional
[18] = system: HCT-116; test: Cell cycle arrest in human HCT116 cells released from G1 block assessed as accumulation at G2/M phase at 15 uM after 24 hrs by flow cytometry; assay type: functional
[19] = system: HCT-116; test: Cell cycle arrest in human HCT116 cells released from G2 block assessed as accumulation at G2/M phase at 15 uM after 24 hrs by flow cytometry; assay type: functional

Q: Which IC50 [1] does the source give for Cc1ccccc1/C=C1/C(=O)Nc2ccccc21 here?
A: The IC50 was greater than 25 µM.

Q: And the Ratio [2]?
A: The Ratio was 4.45.

Q: And the fold induction at 48 h, 5 µM [3]?
A: Its fold induction at 48 h, 5 µM is 1.66.

Q: Which IC50 [1] does the source give for O=C1Nc2ccccc2/C1=C\c1c[nH]c2ccccc12 here?
A: The IC50 was greater than 25 µM.

Q: And the Ratio [4]?
A: Its Ratio is 4.33.

Q: And the fold induction at 48 h, 1 µM [5]?
A: The fold induction at 48 h, 1 µM was 1.28.

Q: For Cc1cccc(/C=C2/C(=O)Nc3ccccc32)c1, which IC50 [1] is on record?
A: Its IC50 is greater than 25 µM.

Q: And the Ratio [4]?
A: Its Ratio is 4.04.

Q: And the fold induction at 48 h, 1 µM [5]?
A: The fold induction at 48 h, 1 µM was 1.08.

Q: For COc1cccc(/C=C2/C(=O)Nc3ccc(Cl)cc32)c1, which fold induction at 48 h, 2.5 µM [6] is on record?
A: Its fold induction at 48 h, 2.5 µM is 1.32.

Q: What about the IC50 [1] of the same compound?
A: The IC50 was 17.5 µM.

Q: What about the Ratio [7] of the same compound?
A: Its Ratio is 4.34.

Q: With COc1cccc(CC2C(=O)Nc3ccccc32)c1 (stereo unspecified) as the compound, how does the fold induction at 48 h, 20 µM [8] read?
A: Its fold induction at 48 h, 20 µM is 1.78.

Q: And the IC50 [1]?
A: The IC50 was greater than 25 µM.

Q: What about the Ratio [9] of the same compound?
A: Its Ratio is 2.23.

Q: Which fold induction at 48 h, 20 µM [8] does the source give for O=C1Nc2ccccc2/C1=C\c1ccncc1 here?
A: Its fold induction at 48 h, 20 µM is 1.01.

Q: And the IC50 [1]?
A: Its IC50 is greater than 25 µM.

Q: What about the Ratio [9] of the same compound?
A: The Ratio was 2.08.

Q: Which IC50 [1] does the source give for O=C1Nc2ccccc2/C1=C\c1cccc(O)c1 here?
A: The IC50 was greater than 25 µM.

Q: And the Ratio [2]?
A: Its Ratio is 3.94.

Q: And the fold induction at 48 h, 5 µM [3]?
A: The fold induction at 48 h, 5 µM was 1.11.

Q: For O=C1Nc2ccccc2/C1=C\c1ccccc1O, which fold induction at 48 h, 20 µM [8] is on record?
A: Its fold induction at 48 h, 20 µM is 1.02.

Q: What about the IC50 [1] of the same compound?
A: Its IC50 is greater than 25 µM.

Q: What about the Ratio [9] of the same compound?
A: The Ratio was 3.35.

Q: For COc1ccc(/C=C2/C(=O)Nc3cc(Cl)ccc32)cc1O, which IC50 [1] is on record?
A: The IC50 was greater than 25 µM.

Q: And the Ratio [4]?
A: The Ratio was 5.09.

Q: What about the fold induction at 48 h, 1 µM [5] of the same compound?
A: Its fold induction at 48 h, 1 µM is 2.33.

Q: With O=C1Nc2ccccc2/C1=C\c1cccc(F)c1 as the compound, how does the fold induction at 48 h, 7.5 µM [10] read?
A: The fold induction at 48 h, 7.5 µM was 1.11.

Q: And the IC50 [1]?
A: The IC50 was greater than 25 µM.

Q: What about the Ratio [11] of the same compound?
A: Its Ratio is 4.19.

Q: What does the source list for O=C1Nc2ccccc2/C1=C\c1cc(O)cc(O)c1?
A: fold induction at 48 h, 20 µM [8]: 1.04; IC50 [1]: > 25 µM; Ratio [9]: 3.82

Q: Which results are given for COc1cc(/C=C2/C(=O)Nc3ccccc32)cc(OC)c1OC?
A: Activity [12]: 3.78%; Activity [13]: 4.13%; Activity [14]: 56.85%; Activity [15]: 42.06%; Activity [16]: 21.42%; Activity [17]: 16.84%; Activity [18]: 18.54%; Activity [19]: 36.45%; IC50 [1]: > 25 µM

Q: Which results are given for O=C1Nc2ccccc2/C1=C\c1ccc(F)cc1Cl?
A: fold induction at 48 h, 2.5 µM [6]: 1.2; IC50 [1]: > 25 µM; Ratio [7]: 3.52

Q: Which IC50 [1] does the source give for COc1cccc(/C=C2/C(=O)Nc3cc(F)ccc32)c1 here?
A: Its IC50 is 9.8 µM.

Q: And the Ratio [4]?
A: Its Ratio is 3.21.

Q: What about the fold induction at 48 h, 1 µM [5] of the same compound?
A: The fold induction at 48 h, 1 µM was 1.25.

Q: Which fold induction at 48 h, 20 µM [8] does the source give for O=C1Nc2ccccc2/C1=C\c1ccccc1C(F)(F)F here?
A: Its fold induction at 48 h, 20 µM is 1.2.

Q: And the IC50 [1]?
A: Its IC50 is greater than 25 µM.

Q: And the Ratio [9]?
A: Its Ratio is 2.96.

Q: Which IC50 [1] does the source give for Cc1ccc(CC2C(=O)Nc3ccccc32)cc1 (stereo unspecified) here?
A: The IC50 was greater than 25 µM.

Q: With CCc1ccc(/C=C2/C(=O)Nc3ccccc32)cc1 as the compound, how does the fold induction at 48 h, 7.5 µM [10] read?
A: Its fold induction at 48 h, 7.5 µM is 1.08.

Q: And the IC50 [1]?
A: The IC50 was greater than 25 µM.

Q: What about the Ratio [11] of the same compound?
A: Its Ratio is 4.96.

Q: With COc1cccc(/C=C2/C(=O)Nc3ccccc32)c1 as the compound, how does the IC50 [1] read?
A: Its IC50 is greater than 25 µM.

Q: What about the Ratio [4] of the same compound?
A: Its Ratio is 4.21.

Q: What about the fold induction at 48 h, 1 µM [5] of the same compound?
A: The fold induction at 48 h, 1 µM was 1.26.

Q: Which fold induction at 48 h, 7.5 µM [10] does the source give for COc1ccc(/C=C2\Nc3ccccc3C2=O)cc1O here?
A: The fold induction at 48 h, 7.5 µM was 1.38.

Q: What about the IC50 [1] of the same compound?
A: Its IC50 is greater than 25 µM.

Q: And the Ratio [11]?
A: The Ratio was 4.21.
